# Measurements reported in PubChem BioAssay.
# The source made the active and inactive calls.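 How the source made its calls, unless noted: active means viability at or under a set limit in both replicates, limit being median viability minus 3 SD (cut at about 48% in these data, passing the limit was not always enough); inconclusive means at or under the limit in just one replicate; inactive means at or above the limit in both replicates.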
# Tests used:
# [1] = reducers of endogenous Her2 protein level, primary screen, SKBR3 breast tumor cells, AlphaScreen, ATP viability (AID 461;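 active means Her2 level under about 52% in both replicate screens, with viability over 70% of control, limit read from the data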;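 on Her2 level: lower value means less Her2 protein in the cells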;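 on viability: percent of carrier control wells set as 100% viability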); conditions: 18-24 h, measured here: SKBR3 viability, ATP luminescence, at 10 µM
# [2] = target: Receptor tyrosine-protein kinase erbB-2 (Homo sapiens) (UniProt P04626); assay: as above; conditions: 18-24 h, at 10 µM, stronger effect = lower value
# Receptor tyrosine-protein kinase erbB-2 (Homo sapiens), sequence (P04626 whole entry, looked up): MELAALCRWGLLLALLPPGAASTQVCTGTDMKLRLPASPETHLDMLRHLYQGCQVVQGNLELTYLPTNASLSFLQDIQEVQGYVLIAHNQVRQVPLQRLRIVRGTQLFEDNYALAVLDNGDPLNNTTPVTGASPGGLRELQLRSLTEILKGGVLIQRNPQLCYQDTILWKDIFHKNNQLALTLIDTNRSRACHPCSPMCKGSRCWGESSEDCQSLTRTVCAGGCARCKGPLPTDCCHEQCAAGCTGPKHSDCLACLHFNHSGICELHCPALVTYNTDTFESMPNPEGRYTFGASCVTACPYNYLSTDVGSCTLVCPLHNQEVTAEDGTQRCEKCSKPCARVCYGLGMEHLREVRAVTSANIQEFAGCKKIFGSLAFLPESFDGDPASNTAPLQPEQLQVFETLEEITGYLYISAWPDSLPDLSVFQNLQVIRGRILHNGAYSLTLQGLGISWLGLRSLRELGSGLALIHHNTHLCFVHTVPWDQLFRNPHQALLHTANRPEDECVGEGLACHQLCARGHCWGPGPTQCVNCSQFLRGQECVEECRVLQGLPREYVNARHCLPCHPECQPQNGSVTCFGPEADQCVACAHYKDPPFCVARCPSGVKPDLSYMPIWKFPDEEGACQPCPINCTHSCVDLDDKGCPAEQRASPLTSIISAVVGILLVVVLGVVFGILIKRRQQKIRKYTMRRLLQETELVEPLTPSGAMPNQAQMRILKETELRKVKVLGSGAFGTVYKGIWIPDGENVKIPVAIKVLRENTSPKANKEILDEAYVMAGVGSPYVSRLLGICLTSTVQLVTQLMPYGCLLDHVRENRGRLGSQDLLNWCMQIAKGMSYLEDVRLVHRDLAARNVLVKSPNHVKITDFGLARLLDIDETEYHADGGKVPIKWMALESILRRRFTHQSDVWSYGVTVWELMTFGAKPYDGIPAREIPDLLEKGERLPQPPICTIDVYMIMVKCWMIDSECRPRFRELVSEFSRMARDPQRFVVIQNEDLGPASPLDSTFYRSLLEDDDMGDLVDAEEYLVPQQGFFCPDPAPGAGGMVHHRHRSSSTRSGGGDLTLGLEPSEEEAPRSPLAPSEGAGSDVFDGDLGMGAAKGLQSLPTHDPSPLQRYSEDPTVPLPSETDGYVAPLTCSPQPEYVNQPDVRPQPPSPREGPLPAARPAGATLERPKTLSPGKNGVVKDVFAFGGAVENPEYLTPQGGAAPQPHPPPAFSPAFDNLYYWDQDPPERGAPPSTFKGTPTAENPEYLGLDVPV
# [3] = SK-BR-3 cell growth inhibitors, pilot screen, 24 h, human (AID 572;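 active means viability at or below 10% of carrier control in both of two separate runs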;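 further: compound exposure lasted between 18 and 24 h rather than exactly 24 h; 100% = carrier-treated control wells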); conditions: SK-BR-3 viability, CellTiter-Glo luminescence, at 10 µM, stronger effect = lower value
# [4] = HUVEC growth inhibition – cell-based, human, primary screen (AID 575;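 active means viability at or below 30% in both replicate assays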;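 further: 100% = median of untreated cell wells with 0.1% DMSO on each plate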); conditions: HUVEC proliferation, CellTiter-Glo luminescence, 72 h; at 10 µM; stronger effect = lower value
# In short: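 Assay system: Primary human umbilical vein endothelial cells | Quantity: 1250 cells per well | Medium: Supplemented EBM, 2% fetal bovine serum | Detection: CellTiter-Glo luminescence measuring cellular ATP | Read-out: % viability vs DMSO wells | Plate: Collagen-coated 384-well format | Times: 72 h exposure, 37 °C, 5% CO2, 30 min RT equilibration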
# [5] = growth inhibitors of H69AR lung tumor, primary screen, human, duplicate replicates (AID 580); conditions: H69AR lung tumor cells viability, ATP luminescence, 72 h; at 10 µM; stronger effect = lower value;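 further: 100% = mean luminescence of untreated wells and 0% = no signal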
# [6] = reversal of MRP1-mediated doxorubicin resistance, pilot screen, H69AR cells, doxorubicin co-treatment (AID 601;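 active means viability loss from added drug above about 55%, and viability with drug at most 40%, in both replicates, limit read from the data, passing the limit was not always enough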); conditions: CellTiter-Glo, 72 h, at 10 µM; for differential viability (reversal): stronger effect = higher value
# [7] = 384-well plate pilot, post-Golgi transport modulator project, inhibition of yeast transport mutant growth (AID 636; in the data active means inhibition above about 31%); conditions: absorbance 615 nm, about 18 h, stronger effect = higher value
# [8] = growth suppression of yeast trafficking mutant, preliminary HTS, modulators of trafficking downstream of Golgi apparatus project, 1536-format plate, OD 615 nm (AID 637; in the data active means inhibition above about 30%); conditions: yeast transport mutant growth, absorbance 615 nm, 18 h; stronger effect = higher value
# [9] = H69AR cells + 2 uM doxorubicin, measured here: viability with 2 uM doxorubicin, stronger effect = lower value
# [10] = H69AR cells, compound alone cytotoxicity
SMILES,viability [1] [%],Her2 level [2],viability [3],viability [4],viability [5],differential viability (reversal) ([6]; H69AR cells + 2 uM doxorubicin),"viability [6, 9] [%]","viability [6, 10] [%]",inhibition [7],inhibition [8]
CN(CC(=O)N1CCN(c2ccc(F)cc2)CC1)S(=O)(=O)c1ccc(F)cc1,97,95.5% (inactive),97% (inactive),88.4% (inactive),86.6% (inactive),-7.95% (inactive),94.5,86.6,-6.18% (inactive),5.25% (inactive)
CCOc1ccc(-c2nnc(N)s2)cc1,95,90.5% (inactive),95% (inactive),96.3% (inactive),118% (inactive),25.6% (inactive),92.3,118,0.67% (inactive),-1.29% (inactive)
Cc1nc(CCNC(=O)c2ccccc2)cs1,92.5,95% (inactive),92.5% (inactive),106% (inactive),98.5% (inactive),7.85% (inactive),90.6,98.5,0.27% (inactive),4.03% (inactive)
C#CCNc1c(C)c(C)nc2ncnn12,104,97% (inactive),104% (inactive),126% (inactive),104% (inactive),18.7% (inactive),85.3,104,-5.07% (inactive),11.5% (inactive)
CC(C)Cc1cc(C(=O)Nc2c(F)cc(F)cc2Br)no1,88.5,106% (inactive),88.5% (inactive),107% (inactive),113% (inactive),30% (inactive),82.8,113,0.64% (inactive),-4.33% (inactive)
Clc1ccc(-n2ncc3c(NCCCn4ccnc4)ncnc32)cc1,87,76.5% (inactive),87% (inactive),91.2% (inactive),93.5% (inactive),11.3% (inactive),82.2,93.5,-5.6% (inactive),3.39% (inactive)
CCOC(=O)c1sc(NC(=O)CSc2nnc3c4ccccc4n(CC)c3n2)nc1C,83.5,104% (inactive),83.5% (inactive),104% (inactive),96.2% (inactive),-0.44% (inactive),96.7,96.2,1.67% (inactive),-3.33% (inactive)
